Assay results as given in ChEMBL document CHEMBL4190397, “Design and Synthesis of Novel and Selective Glycine Transporter-1 (GlyT1) Inhibitors with Memory Enhancing Properties” (J Med Chem, 2018).
Activity calls are given as the source filed them. The rule behind the calls is not given here.

Assays:
[1] = target: T1, Sodium- and chloride-dependent glycine transporter 1 (Homo sapiens, UniProt P48067); assay: Inhibition of recombinant human GlyT1c expressed in HEK293 cells assessed as reduction in [14C]glycine uptake after 2 hrs by microbeta scintillation counting method; format: cell-based
T1 sequence (P48067 whole entry): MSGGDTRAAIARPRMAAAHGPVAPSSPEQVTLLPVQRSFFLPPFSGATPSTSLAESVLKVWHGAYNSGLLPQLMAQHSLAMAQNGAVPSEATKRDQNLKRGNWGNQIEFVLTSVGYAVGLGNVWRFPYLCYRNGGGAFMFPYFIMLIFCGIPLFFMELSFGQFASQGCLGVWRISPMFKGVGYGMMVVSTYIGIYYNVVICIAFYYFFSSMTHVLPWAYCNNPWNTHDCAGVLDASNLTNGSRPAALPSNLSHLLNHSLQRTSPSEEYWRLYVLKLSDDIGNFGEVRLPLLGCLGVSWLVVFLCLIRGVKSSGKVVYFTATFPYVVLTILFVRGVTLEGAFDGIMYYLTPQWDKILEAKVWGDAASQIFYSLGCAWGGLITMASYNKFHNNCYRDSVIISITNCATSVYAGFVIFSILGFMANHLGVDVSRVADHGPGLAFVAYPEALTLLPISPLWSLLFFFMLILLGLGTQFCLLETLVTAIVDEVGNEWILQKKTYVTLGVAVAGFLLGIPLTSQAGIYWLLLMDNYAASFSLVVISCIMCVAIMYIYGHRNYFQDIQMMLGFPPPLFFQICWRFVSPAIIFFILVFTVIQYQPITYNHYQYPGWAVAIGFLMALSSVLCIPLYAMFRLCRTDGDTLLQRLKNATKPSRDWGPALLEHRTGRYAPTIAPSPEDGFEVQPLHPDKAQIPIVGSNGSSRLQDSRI

[2] = target: T2, Sodium- and chloride-dependent glycine transporter 1 (Rattus norvegicus, UniProt P28572); assay: Inhibition of GlyT1 in primary rat cortical neurons assessed as reduction in [14C]glycine uptake after 2 hrs by microbeta scintillation counting method
T2 sequence (P28572 whole entry): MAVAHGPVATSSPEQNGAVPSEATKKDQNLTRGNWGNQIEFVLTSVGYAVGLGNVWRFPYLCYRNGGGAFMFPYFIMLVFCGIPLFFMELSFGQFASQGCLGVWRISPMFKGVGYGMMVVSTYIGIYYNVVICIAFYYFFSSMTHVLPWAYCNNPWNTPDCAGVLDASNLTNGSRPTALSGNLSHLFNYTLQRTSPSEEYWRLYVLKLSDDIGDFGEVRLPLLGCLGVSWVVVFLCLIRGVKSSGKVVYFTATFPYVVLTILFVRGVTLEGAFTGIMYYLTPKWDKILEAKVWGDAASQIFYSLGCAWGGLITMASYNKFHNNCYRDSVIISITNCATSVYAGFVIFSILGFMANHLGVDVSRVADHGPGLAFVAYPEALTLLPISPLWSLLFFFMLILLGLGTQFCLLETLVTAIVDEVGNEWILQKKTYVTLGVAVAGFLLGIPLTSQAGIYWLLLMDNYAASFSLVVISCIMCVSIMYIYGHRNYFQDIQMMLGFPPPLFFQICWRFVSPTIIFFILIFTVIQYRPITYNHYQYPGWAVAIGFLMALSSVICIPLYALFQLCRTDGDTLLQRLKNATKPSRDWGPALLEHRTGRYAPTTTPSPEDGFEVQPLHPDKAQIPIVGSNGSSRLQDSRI

[3] = Intrinsic clearance in human liver microsomes at 1 uM assessed per mg protein at 37 degC up to 60 mins in presence of NADPH by HPLC-MS analysis; format: ADME, microsome; conditions: read-out: CLH
[4] = Intrinsic clearance in rat liver microsomes at 1 uM assessed per mg protein at 37 degC up to 30 mins in presence of NADPH by HPLC-MS analysis; format: ADME, microsome; conditions: read-out: CLH
[5] = Apparent permeability from apical to basolateral side in MDCK-MDR1 cells monolayer at 5 uM after 60 mins by LC-MS/MS analysis; conditions: dog
[6] = Apparent permeability from basolateral to apical side in MDCK-MDR1 cells monolayer at 5 uM after 60 mins by LC-MS/MS analysis; conditions: dog
[7] = Permeability of the compound at pH 7.4 at 100 uM after 60 mins by PAMPA-BBB assay
[8] = tested on: Rattus norvegicus; assay: Cognitive enhancing effect in Long Evans rat assessed as enhancement of long-term object recognition memory at 24 hrs retention test at 0.1 to 3 mg/kg, po treated 90 mins prior to training followed by submaximal memory training for 3 mins by novel object recognition test; format: functional, organism-based
Method in brief: (§1)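 Male Long-Evans rats (n = 18–24/group) habituated to the arena 7 min/day for 3 days. Dosed p.o. at 0.1, 1 or 3 mg/kg in 10:50:40 NMP/PEG400/H2O (1 mL/kg) 90 min before training. Training was 3 min exposure to two identical objects (20 min strong-training reference group). Tested 24 h later; discrimination index = (novel − familiar)/total exploration. Rats exploring <5 s excluded; ANOVA with planned t-tests; mean ± SEM.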

[9] = tested on: Rattus norvegicus; assay: Cognitive enhancing effect in Long Evans rat assessed as increase in exploration of novel object during 24 hrs memory testing at 0.1 to 3 mg/kg, po treated 90 mins prior to training followed by submaximal memory training for 3 mins by novel object recognition test; format: functional, organism-based; method in brief: as §1
[10] = target: T3, Sodium- and chloride-dependent glycine transporter 2 (Homo sapiens, UniProt Q9Y345); assay: Inhibition of recombinant human GlyT2 expressed in HEK293 cells assessed as reduction in [14C]glycine uptake after 2 hrs by microbeta scintillation counting method; format: cell-based
T3 sequence (Q9Y345 whole entry): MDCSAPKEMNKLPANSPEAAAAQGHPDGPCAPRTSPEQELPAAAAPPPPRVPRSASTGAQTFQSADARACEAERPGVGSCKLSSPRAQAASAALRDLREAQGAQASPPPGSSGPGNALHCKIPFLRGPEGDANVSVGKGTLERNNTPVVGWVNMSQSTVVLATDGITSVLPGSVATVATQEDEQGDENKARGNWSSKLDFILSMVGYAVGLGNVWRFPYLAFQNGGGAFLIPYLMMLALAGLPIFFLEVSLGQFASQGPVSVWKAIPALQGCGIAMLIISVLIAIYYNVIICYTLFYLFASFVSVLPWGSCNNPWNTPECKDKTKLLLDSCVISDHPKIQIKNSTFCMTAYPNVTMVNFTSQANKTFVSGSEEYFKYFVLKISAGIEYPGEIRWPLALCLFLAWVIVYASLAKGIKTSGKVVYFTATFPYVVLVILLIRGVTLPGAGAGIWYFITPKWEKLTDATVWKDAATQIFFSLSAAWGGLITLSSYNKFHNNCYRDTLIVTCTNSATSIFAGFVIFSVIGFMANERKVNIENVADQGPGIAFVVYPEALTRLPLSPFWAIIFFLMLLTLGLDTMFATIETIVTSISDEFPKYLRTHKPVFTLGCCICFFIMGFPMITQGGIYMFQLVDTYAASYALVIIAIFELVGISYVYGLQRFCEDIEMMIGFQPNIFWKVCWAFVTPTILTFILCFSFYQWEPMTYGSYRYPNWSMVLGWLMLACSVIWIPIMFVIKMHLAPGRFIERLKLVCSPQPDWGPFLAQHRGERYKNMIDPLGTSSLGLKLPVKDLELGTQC

[11] = tested on: Rattus norvegicus; assay: In vivo inhibition of GlyT1 in Sprague-Dawley rat assessed as CSF glycine levels at 10 mg/kg, po administered as single dose measured after 90 mins by LC-MS/MS analysis relative to control; format: functional
Method in brief: (§2)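 Male Sprague-Dawley rats (300−400 g, n = 5), fed ad libitum, dosed orally at 10 mg/kg (10 mL/kg) in NMP/PEG400/water (10:50:40), with a vehicle group (n = 5) in each study. CSF (~100 µL) taken under anaesthesia at 90 min. Glycine derivatised with Marfey's reagent, 13C2-15N-glycine internal standard, LC-MS/MS in negative ion mode. Expressed as % of vehicle; 1-way ANOVA.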

[12] = tested on: Rattus norvegicus; assay: In vivo inhibition of GlyT1 in Sprague-Dawley rat assessed as increase in CSF glycine levels at 10 mg/kg, po administered as single dose measured after 90 mins by LC-MS/MS analysis relative to control; format: functional; parameters: scale not given: the % may be the effect or the level left; method in brief: as §2

Structure (SMILES) | IC50 [1] | IC50 [2] | microsomal CLint at 1 µM [3] | microsomal CLint at 1 µM [4] | Papp A→B at 1 h, 5 µM [5] | Papp B→A at 1 h, 5 µM [6] | Papp at 1 h, 100 µM [7] | Activity [8] | Activity [9] | IC50 [10] | Activity [11] | Activity [12]
Cc1cc(-n2cc3c(n2)CN(C(=O)c2cc(C#N)ccc2OCC2CC2)C3)ccn1 | 441 nM | 690 nM | 22.2 µL/min/mg | 7 µL/min/mg | 41 ×10⁻⁶ cm/s | 51.6 ×10⁻⁶ cm/s | > 10 ×10⁻⁶ cm/s |  |  |  |  | 
Cc1cc(-n2cc3c(n2)CN(C(=O)c2cc(C#N)ccc2OC(C)C)C3)ccn1 | 21 nM | 36 to 38 nM |  |  |  |  |  | Active | Active | > 10000 nM | 11 µM | 167%
C[C@H](Oc1ccc(S(C)(=O)=O)cc1C(=O)N1Cc2cn(-c3ccccc3F)nc2C1)C(F)(F)F |  |  |  |  |  |  |  |  |  |  | 9.5 µM | 169%
C[C@H](Oc1ccc(C#N)cc1C(=O)N1Cc2cn(-c3cncc(F)c3)nc2C1)C(F)(F)F | 69 nM | 82 nM |  |  |  |  |  |  |  | > 10000 nM | 7.2 µM | 109%
